Screening results from PubChem.
The list is not random: actives were taken first. Their share in the collection is about 3.7%.
KCNK9 block = blocks the human KCNK9 two-pore domain potassium channel; HEK293 KCNK9, FluxOR thallium flux fluorescence; active compounds read low; 310,000 compounds, 1.2% hits; AID 488922; Q9NPC2; B-score at 10 µM;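 active = ratio B-score over 3 SD below the library mean, with starting fluorescence within 5 SD of its mean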;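 note: negative B-score means less thallium flux so channel inhibition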
KCNQ1 block = inhibitors of human KCNQ1 potassium channel; P51787; CHO-K1 KCNQ1, FluxOR thallium flux fluorescence; active compounds read high; B-score at 10 µM; 310,000 compounds, 1.3% hits;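 active = compounds whose thallium flux B-score, printed positive for inhibition, exceeds three library SD while starting fluorescence stays within three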;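 note: channel opened by potassium depolarization with thallium stimulus after 20 min compound exposure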
KCNQ1 pot = human KCNQ1 channel potentiation or activation | AID 2648 | P51787 | 310,000 compounds, 0.35% hits | CHO-K1 KCNQ1, thallium flux FluxOR fluorescence; active compounds read high | B-score at 10 µM;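 active = fluorescence ratio B-score, a plate-corrected score, at least three library SD, with initial intensity B-score within 5 SD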
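Doses: Single concentration per compound, DMSO matched to controls | Test system: KCNQ1-transfected CHO-K1 cells | Timing: 90 min dye loading and 20 min compound exposure, both at room temperature | Measured by: Kinetic FluxOR thallium fluorescence, 10-s 1-Hz baseline, 110-s post-stimulus read | Medium: Assay buffer with matched DMSO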
KCNK3 block = human KCNK3 channel inhibition, primary screen. B-score at 10 µM. CHO-KCNK3 thallium flux, FluxOR fluorescence; active compounds read low. 340,000 compounds, 0.84% hits. AID 602410. O14649;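 active = B-score under library mean minus 4 SD, starting fluorescence ratio at most library mean plus 5 SD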;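 note: more negative B-score means stronger inhibition of thallium flux through KCNK3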
Target sequence (O14649 whole entry, looked up): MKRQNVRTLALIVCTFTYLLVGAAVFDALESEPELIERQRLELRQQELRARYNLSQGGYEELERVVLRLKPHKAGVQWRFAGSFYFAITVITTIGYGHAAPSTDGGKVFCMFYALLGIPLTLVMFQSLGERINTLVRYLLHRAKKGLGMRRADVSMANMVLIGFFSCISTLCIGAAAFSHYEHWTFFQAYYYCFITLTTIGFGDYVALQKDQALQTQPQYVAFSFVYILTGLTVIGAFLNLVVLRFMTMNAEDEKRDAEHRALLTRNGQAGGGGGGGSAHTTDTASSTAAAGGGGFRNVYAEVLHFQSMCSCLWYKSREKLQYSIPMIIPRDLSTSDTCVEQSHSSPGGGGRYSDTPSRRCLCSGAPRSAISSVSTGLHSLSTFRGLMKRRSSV
Kir21 block = Kir2.1 (mouse) channel inhibition | HEK293-Kir2.1, FluxOR thallium flux fluorescence; active compounds read low | 310,000 compounds, 0.85% hits | B-score at 10 µM;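 active = fluorescence ratio B-score at or below minus 3 SD of library scores, with starting-brightness B-score within 2 SD, cut at about -4.2 in these data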;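 note: channel flux triggered by added potassium and thallium sulfate stimulus; B-score of peak minus minimum fluorescence over baseline after thallium stimulus; more negative B-score means stronger Kir2.1 block with less thallium influx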
hERG protect = shields human hERG channel from block by proarrhythmic agents; CHO-hERG, FluxOR thallium flux, dofetilide IC70 present; 310,000 compounds, 0.51% hits; activation (rescue from dofetilide block), less the hit threshold, % at 10 µM;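 active = activation above the mean of controls blocked by dofetilide plus 5 SD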;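 note: thallium influx through hERG after potassium depolarization seen as dye fluorescence rise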
Of the large screens only hits and unclear results are named; the others gave an inactive call; ! = not active in a repeat.

CCOC(=O)c1c(NC(=O)C(NCCN(C)C)c2ccccc2)sc2c1CCCC2 (centres undefined)	Kir21 block -6.22
COc1ccc(NC(=O)c2cc(S(=O)(=O)N3CCCCC3)ccc2OC)cc1	none
COc1cc2ccccc2cc1C(=O)N1CCN(c2ccccc2O)CC1	none (no result: KCNK9 block, KCNQ1 block, KCNQ1 pot, Kir21 block, hERG protect)
Oc1c(Cl)cc(Cl)cc1C=Nc1ccc2c(c1)OCCO2	KCNQ1 pot 8
O=c1c2ccc(Cl)cc2nc(-c2ccc([N+](=O)[O-])cc2)n1O	KCNQ1 pot 35, hERG protect 6.7
CCCCNCCOCCOc1ccccc1-c1ccccc1	Kir21 block -10
CN(C)c1ccc(/C=C/c2cc[n+]([O-])cc2)cc1	none (no result: KCNK3 block)
Cc1ccc(OCC(=O)Nc2oc(-c3ccccc3)c(-c3ccccc3)c2C#N)cc1	KCNQ1 block 6
COc1cccc(Nc2nc(-c3cccs3)nc3ccccc23)c1	none
c1csc(C2Nc3ccccc3-c3nc4ccccc4n32)c1 (centres undefined)	Kir21 block -4.5
Cc1ccccc1SCC(=O)Nc1cc(C(F)(F)F)ccc1N1CCOCC1	KCNQ1 block 14
Oc1c(N=Nc2ccccn2)ccc2ccccc12	KCNQ1 pot 29, hERG protect 25
CCC1Oc2ccccc2N(CC(=O)NCCCN2CCC(C)CC2)C1=O (centres undefined)	hERG protect 5.5
CSC(=S)N/N=C/c1ccc(Br)cc1	KCNQ1 pot 41, hERG protect 18.6
Cc1ccc(CN2C(=O)c3ccccc3NC2c2cc(Br)ccc2O)cc1 (centres undefined)	KCNQ1 block 13
COc1ccc(OC)c(NC2=C(Cl)C(=O)N(Cc3ccccc3)C2=O)c1	none
CC(C)(CNC(=O)c1cc(Cl)c(O)c(Cl)c1)N1CCCCC1	none
COc1cc2nncc(SC)c2cc1OC	none (no result: KCNK9 block, KCNQ1 block, KCNQ1 pot, Kir21 block, hERG protect)
N=c1sccn1CC(=O)Nc1cccc(Oc2ccccc2)c1	Kir21 block -4.3
COc1cccc(C(=O)NNC(=O)C(=O)Nc2cccc(Cl)c2C)c1	KCNQ1 pot 36, hERG protect 23
CNC(=O)c1c(NC(=O)c2ccc(S(=O)(=O)N(C)c3ccccc3)cc2)sc2c1CCN(C(C)C)C2	KCNK9 block -8.12 (no result: KCNK3 block)
O=C(COC(=O)c1cc(Cl)ccc1[N+](=O)[O-])NCc1ccc(Cl)cc1Cl	KCNK9 block -7.3
CC1=CC(c2ccc(Cl)cc2)n2nc(NC(=O)c3ccccc3)nc2N1 (centres undefined)	none
Cc1ccc(C2NC(c3ccc(C)cc3)C(C)C(=O)C2C)cc1 (centres undefined)	KCNK9 block -7
O=C(CN1C(=O)S/C(=C\c2ccccc2)C1=O)Nc1cc([N+](=O)[O-])ccc1O	KCNQ1 block 8
O=C(COc1ccc(F)cc1Br)NCc1nnc2ccccn12	none (no result: KCNK9 block, KCNQ1 block, KCNQ1 pot, Kir21 block, hERG protect)
O=S(=O)(NC(=S)NC1CCCCC1)c1ccc(Cl)cc1	hERG protect 5.5
C=CCCCN(Cc1ccccc1)S(=O)(=O)c1ccccc1Br	KCNK9 block -7.71
CCN(C(=S)NC(=O)c1ccccc1Br)C1CCCCC1	KCNQ1 pot 36, hERG protect 57
CC[n+]1c(/C=C2\C=C(C)CC(C)C2)sc2ccccc21 (centres undefined)	KCNQ1 block 6
CN(CC(=O)NC(=O)NC1CCCCC1)Cc1ccccc1	none (no result: KCNK9 block, KCNQ1 block, KCNQ1 pot, Kir21 block, hERG protect)
COc1cccc(OC)c1OCCCCCc1c(C)n[nH]c1C	Kir21 block -4.46
CCN(CC)S(=O)(=O)c1ccc(N2CCOCC2)c(NC(=O)C2CC2)c1	none
Cc1cccc(CS(=O)(=O)c2ncc(Cl)c(C(=O)Nc3c(C)cccc3C)n2)c1	KCNK9 block -6.68, Kir21 block -11.8
Cc1nnc(NC(=O)C2CSC3(C)CCC(=O)N23)s1 (centres undefined)	none
COc1ccc2cc(C(=O)C3CCCN(C(=O)c4cnccn4)C3)ccc2c1 (centres undefined)	none
c1ccc(Cn2c(NCc3ccncc3)nc3ccccc32)cc1	none
O=C(CNCc1ccccc1Cl)Nc1cc(S(=O)(=O)N2CCOCC2)ccc1Cl	none (no result: KCNK9 block, KCNQ1 block, KCNQ1 pot, Kir21 block, hERG protect)
CCCCn1c(N)c(N(CCOC)C(=O)CC(NC(=O)c2ccccc2Cl)c2ccccc2)c(=O)[nH]c1=O (centres undefined)	none (no result: KCNK9 block, KCNQ1 block, KCNQ1 pot, Kir21 block, hERG protect)
COc1ccc(OC)c(S(=O)(=O)N2CCC(C(=O)Nc3cccc(C)c3)CC2)c1	KCNK9 block -7.92, KCNQ1 block 6
O=C1NC(=O)C2(CCCCCCCCCCC2)N1	none
C1CCC(C(CC2CCCCN2)C2CCCCC2)CC1 (centres undefined)	KCNQ1 block 7, Kir21 block -7.5
O=C(CCC(=O)N1CCOc2ccc(Cl)cc21)NCCCN1CCC(Cc2ccccc2)CC1	Kir21 block -6.6
CNC(=O)c1ccc(NC(=O)/C=C/c2cccc(F)c2)cc1	none
c1ccc(Nc2nc(N3CCCC3)nc(N3CCCC3)n2)cc1	none
CCOC(=O)[C@H]1[C@H]2COc3ccccc3[C@@H]2N2C(=O)CN(Cc3ccc(C)cc3)C(=O)[C@@]12C	none (no result: KCNK9 block, KCNQ1 block, KCNQ1 pot, Kir21 block, hERG protect)
COc1ccc(-n2cc(-c3ccccc3)c3c(NN4CCOCC4)ncnc32)cc1	KCNQ1 block 9
Cc1cccc2c1-c1sc(C(=O)Nc3cccnc3)cc1CO2	KCNK9 block -7.21
Cc1c(CCC(=O)N[C@@H](CC(C)C)C(=O)O)c(=O)oc2cc3oc4c(c3cc12)CCCC4	none
COC(C/C=C/[C@H](O)[C@H](C)OCc1ccccc1)OC	none
O=C(CN(c1ccc(Br)cc1)S(=O)(=O)c1ccc(Cl)c([N+](=O)[O-])c1)NCC1CCCO1 (centres undefined)	none (no result: KCNK9 block, KCNQ1 block, KCNQ1 pot, Kir21 block, hERG protect)
CC(C)(C)c1cc(OS(C)(=O)=O)ccc1O	none
O=C(Nc1ccccc1OC(F)F)c1cccc(S(=O)(=O)N2CCCC2)c1	none
Cc1ccc(SCCNC(=O)c2ccc(C)c(S(=O)(=O)Nc3cccc(C)c3)c2)cc1	KCNK3 block -11
O=S(=O)(Nc1ccccc1N1CCOCC1)c1ccccc1C(F)(F)F	KCNK3 block -10.3 (no result: KCNK9 block, KCNQ1 block, KCNQ1 pot, Kir21 block, hERG protect)
O=C(Nc1cccnc1)Nc1cccc([N+](=O)[O-])c1	KCNQ1 block 6
CSc1ccc(OC2CCN(Cc3ccccc3)CC2)cc1	Kir21 block -20
NS(=O)(=O)c1ccc(CCNC(=O)CNC(=O)Cc2cccc3ccccc23)cc1	none
O=C(Nc1cccc(-c2nc3ccccc3[nH]2)c1)c1ccco1	KCNK9 block -6.9
S=C(Nc1ccc(Cl)cc1)NC1CCN(Cc2ccccc2)CC1	Kir21 block -4.7
O=C(c1ccco1)N1CCN(C(=O)C2CC(=O)N(c3ccc(Cl)cc3)C2)CC1 (centres undefined)	none
CS(=O)(=O)Nc1ccc(C2=NN(S(=O)(=O)c3ccccc3)C(c3cccs3)C2)cc1 (centres undefined)	KCNK9 block -8.07
CSc1nc(N)c(C(=O)Nc2ccc([N+](=O)[O-])cc2)s1	none
